Measurements: ChEMBL document CHEMBL2016518, “Structure-activity relationships of cyanoquinolines with corrector-potentiator activity in ΔF508 cystic fibrosis transmembrane conductance regulator protein” (J Med Chem, 2012)
The source made the active and inactive calls. The calls are words filed in the database; no cut-off is given here.

Tests used:
Format in all cases: cell-based
[1] = Potentiation of genistein-induced human CFTR delta F508 mutant gating activity expressed in forskolin-stimulated FRT cells assessed as increase in iodine influx measured as decrease in YFP fluorescence after 24 hrs at 27 degC
How it was run: (§1)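 Potentiator plate-reader assay. FRT cells coexpressing human ΔF508-CFTR and YFP-H148Q/I152L, grown 18−24 h at 37 °C, then rescued 18−24 h at 27 °C. Cells are washed, then given 10 min of forskolin 20 μM plus compound in PBS (eight concentrations, 0−50 μM final). I⁻ influx comes from the YFP quench after iodide addition (2 s baseline, 12 s), by exponential regression. Controls are DMSO and genistein. EC50/Vmax come from four-parameter logistic fits; triplicate.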

[2] = molecular target: Cystic fibrosis transmembrane conductance regulator (Homo sapiens, UniProt P13569, F508DEL); assay: (§2) Activity at human CFTR delta F508 mutant expressed in forskolin-stimulated FRT cells assessed as increase in iodine influx measured as decrease in YFP fluorescence after 18 to 24 hrs at 37 degC in presence of genistein
Sequence of Cystic fibrosis transmembrane conductance regulator (Homo sapiens, UniProt P13569, F508DEL) (P13569 as listed by the source): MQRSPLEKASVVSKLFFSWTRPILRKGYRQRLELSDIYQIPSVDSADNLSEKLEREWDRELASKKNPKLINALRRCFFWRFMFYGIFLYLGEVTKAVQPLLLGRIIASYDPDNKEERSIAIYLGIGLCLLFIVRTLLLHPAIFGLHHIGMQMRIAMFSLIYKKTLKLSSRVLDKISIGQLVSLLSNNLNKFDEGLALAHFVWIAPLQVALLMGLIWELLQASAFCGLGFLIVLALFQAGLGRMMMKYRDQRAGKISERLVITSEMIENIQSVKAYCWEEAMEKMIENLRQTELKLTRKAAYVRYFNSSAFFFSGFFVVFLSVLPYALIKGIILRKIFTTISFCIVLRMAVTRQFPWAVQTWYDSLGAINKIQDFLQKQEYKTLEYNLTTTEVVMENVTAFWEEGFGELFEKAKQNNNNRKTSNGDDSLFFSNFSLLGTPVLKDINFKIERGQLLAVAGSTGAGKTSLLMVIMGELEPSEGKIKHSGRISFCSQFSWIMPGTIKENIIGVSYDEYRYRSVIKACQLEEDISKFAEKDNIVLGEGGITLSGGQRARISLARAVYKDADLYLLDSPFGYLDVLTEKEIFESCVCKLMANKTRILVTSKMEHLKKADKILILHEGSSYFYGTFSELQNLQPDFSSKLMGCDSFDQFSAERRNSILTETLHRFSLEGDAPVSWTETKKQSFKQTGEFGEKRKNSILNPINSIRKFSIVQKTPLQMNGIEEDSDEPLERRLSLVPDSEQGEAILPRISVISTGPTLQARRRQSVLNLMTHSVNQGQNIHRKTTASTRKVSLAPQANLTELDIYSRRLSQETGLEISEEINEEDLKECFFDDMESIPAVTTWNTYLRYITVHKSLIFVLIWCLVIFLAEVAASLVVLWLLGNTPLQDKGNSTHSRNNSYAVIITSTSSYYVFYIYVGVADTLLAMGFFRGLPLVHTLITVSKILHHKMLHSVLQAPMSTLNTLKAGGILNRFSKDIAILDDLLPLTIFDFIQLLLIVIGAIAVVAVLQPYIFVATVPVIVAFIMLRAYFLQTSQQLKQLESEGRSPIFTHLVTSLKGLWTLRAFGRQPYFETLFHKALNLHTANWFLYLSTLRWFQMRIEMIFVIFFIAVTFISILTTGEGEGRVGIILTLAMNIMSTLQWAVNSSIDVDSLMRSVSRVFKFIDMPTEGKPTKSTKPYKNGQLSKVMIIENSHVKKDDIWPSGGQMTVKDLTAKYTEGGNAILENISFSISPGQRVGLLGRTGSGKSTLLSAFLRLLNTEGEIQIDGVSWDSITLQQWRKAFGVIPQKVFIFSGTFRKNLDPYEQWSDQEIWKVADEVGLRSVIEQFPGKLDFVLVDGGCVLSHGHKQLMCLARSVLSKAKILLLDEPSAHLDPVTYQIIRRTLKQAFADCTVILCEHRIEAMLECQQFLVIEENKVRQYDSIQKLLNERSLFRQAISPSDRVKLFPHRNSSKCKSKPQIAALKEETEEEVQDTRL
How it was run: (§3)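 Corrector plate-reader assay. FRT cells stably coexpressing human ΔF508-CFTR and YFP-H148Q/I152L, grown 24 h at 37 °C, then exposed to compound for 16−20 h (up to 25 μM, eight concentrations). Cells are washed, then given forskolin 20 μM plus genistein 50 μM in PBS for 20 min. I⁻ influx comes from the YFP quench recorded 2 s baseline plus 12 s after iodide addition, fitted by exponential regression. Controls are DMSO vehicle and a reference corrector. EC50/Vmax come from four-parameter logistic fits; triplicate.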

[3] = test system: FRT; assay: Potentiation of genistein-induced human CFTR delta F508 mutant gating activity expressed in forskolin-stimulated FRT cells assessed as increase in iodine influx measured as decrease in YFP fluorescence after 24 hrs at 27 degC relative to control; how it was run: as §1
[4] = test system: Cystic fibrosis transmembrane conductance regulator (Homo sapiens), P13569 [F508del]; assay: Activity at human CFTR delta F508 mutant expressed in forskolin-stimulated basolateral membrane permeabilized FRT cells assessed as increase in apical chloride current at 10 uM after 18 to 24 hrs at 37 degC by short-circuit assay in presence of genistein
Sequence of Cystic fibrosis transmembrane conductance regulator (Homo sapiens), P13569 [F508del] (P13569 as listed by the source): as above
How it was run: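 Short-circuit current. ΔF508-CFTR FRT cells are cultured 7−9 days on permeable inserts, then given compound for 18−24 h at 37 °C. Apical Cl⁻ current is recorded after basolateral permeabilization under an apical-to-basolateral Cl⁻ gradient. Forskolin 20 μM and genistein 50 μM are added, followed by CFTRinh-172 10 μM.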

[5] = test system: FRT; assay: Potentiation of genistein-induced human CFTR delta F508 mutant gating activity expressed in forskolin-stimulated basolateral membrane permeabilized FRT cells assessed as increase in apical chloride current at 3 to 100 uM after 24 hrs at 27 degC by short-circuit assay
How it was run: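 Short-circuit current. ΔF508-CFTR FRT cells are cultured 7−9 days on permeable inserts and temperature-rescued 18−24 h at 27 °C. Apical Cl⁻ current is recorded in basolateral-permeabilized monolayers under an apical-to-basolateral Cl⁻ gradient. Forskolin 20 μM is added, then test compound, with CFTRinh-172 10 μM at the end.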

[6] = molecular target: Cystic fibrosis transmembrane conductance regulator (Homo sapiens, UniProt P13569); assay: as §2; details: frt; how it was run: as §3
Sequence of Cystic fibrosis transmembrane conductance regulator (Homo sapiens, UniProt P13569) (P13569 as listed by the source): as above

[7] = Homo sapiens, FRT, 24 h, read-out: EC50

SMILES	EC50 [1, 7]	EC50 [2]	Activity [4]	EC50 [6]	EC50 ([1]; frt)	Vmax [3]	Activity [5]
COc1cccc(OC)c1C(=O)NCCNc1nc2cc(C)cc(C)c2cc1C#N	11.5 µM	3.7 µM	–	–	–	119 µM/s	–
COc1ccc(C(=O)NCCNc2nc3cc(C)cc(C)c3cc2C#N)cc1OC	48 µM	1.5 µM	–	–	–	216 µM/s	–
Cc1cc(C)c2cc(C#N)c(NCCNC(=O)c3cccnc3)nc2c1	13.2 µM	2.7 µM	–	–	–	242 µM/s	–
Cc1cc(C)c2cc(C#N)c(NCCNC(=O)c3ccccc3)nc2c1	10 µM	–	–	Not Active	–	210 µM/s	–
Cc1cc(C)c2cc(C#N)c(NCCNC(=O)c3ccncc3)nc2c1	10 µM	7.3 µM	–	–	–	220 µM/s	–
Cc1cc(C)c2cc(C#N)c(NCCCNC(=O)c3ccncc3)nc2c1	13.2 µM	8.2 µM	–	–	–	53 µM/s	–
Cc1cc(C)c2cc(C#N)c(NCCNC(=O)c3cnccn3)nc2c1	–	6.7 µM	–	–	Not Active	–	–
Cc1cc(C)c2cc(C#N)c(N3CCN(C(=O)c4ccncc4)CC3)nc2c1	–	–	–	Not Active	Not Active	–	–
COc1ccc(C(=O)NCCNc2nc3cc(C)cc(C)c3cc2C#N)c(OC)c1	55 µM	4.2 µM	–	–	–	426 µM/s	–
Cc1cc(C)c2cc(C#N)c(N3CCN(C(=O)c4cccnc4)CC3)nc2c1	–	–	–	Not Active	Not Active	–	–
Cc1cc(C)c2cc(C#N)c(NCCCNC(=O)c3cccnc3)nc2c1	16 µM	3 µM	–	–	–	115 µM/s	–
COc1ccccc1C(=O)NCCCNc1nc2cc(C)cc(C)c2cc1C#N	27.6 µM	–	–	Not Active	–	254 µM/s	–

Further molecules by falling EC50 [1, 7], results first:

EC50 [1, 7]	EC50 [2]	Activity [4]	EC50 [6]	EC50 ([1]; frt)	SMILES	Vmax [3]	Activity [5]
7.4 µM	–	–	Not Active	–	Cc1cc(C)c2cc(C#N)c(N3CCN(C(=O)c4ccccn4)CC3)nc2c1	102 µM/s	–
6.1 µM	–	–	Not Active	–	Cc1cc(C)c2cc(C#N)c(NCCCNC(=O)c3ccccn3)nc2c1	233 µM/s	–
5.9 µM	2.2 µM	Active	–	–	COc1cccc(C(=O)NCCNc2nc3cc(C)cc(C)c3cc2C#N)c1	216 µM/s	Active
5 µM	4.3 µM	–	–	–	COc1ccc(C(=O)NCCCNc2nc3cc(C)cc(C)c3cc2C#N)cc1	231 µM/s	–
4.6 µM	4.6 µM	–	–	–	COc1cccc(C(=O)NCCCNc2nc3cc(C)cc(C)c3cc2C#N)c1	147 µM/s	–
4.1 µM	3 µM	Active	–	–	COc1ccc(C(=O)NCCNc2nc3cc(C)cc(C)c3cc2C#N)cc1	181 µM/s	Active
3.4 µM	2.7 µM	–	–	–	COc1ccc(C(=O)NCCNc2nc3cc(C)cc(C)c3cc2C#N)nc1	70 µM/s	–
2.3 µM	11 µM	–	–	–	COc1ccccc1C(=O)NCCNc1nc2cc(C)cc(C)c2cc1C#N	154 µM/s	–
1.3 µM	–	–	Not Active	–	COc1ccc(C(=O)N2CCN(c3nc4cc(C)cc(C)c4cc3C#N)CC2)cc1	281 µM/s	–
1.2 µM	–	–	Not Active	–	Cc1cc(C)c2cc(C#N)c(NCCNC(=O)c3ccccn3)nc2c1	80 µM/s	–
1.2 µM	–	–	Not Active	–	COc1cccc(C(=O)N2CCN(c3nc4cc(C)cc(C)c4cc3C#N)CC2)c1	200 µM/s	–
1 µM	–	–	Not Active	–	COc1ccccc1C(=O)N1CCN(c2nc3cc(C)cc(C)c3cc2C#N)CC1	129 µM/s	–
